Screens from PubChem.
TRPC6 inhibitor – inhibitors of mouse TRPC6 channel. HEK293-TRPC6, membrane potential dye, ACh-evoked depolarization; active compounds read low. B-score at 10 µM. 310,000 compounds, 1.1% hits. Q61143;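 active = B-score under library mean minus 3 SD, initial fluorescence not abnormally high, positive integrated signal ratio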;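 note: B-score derived from integrated fluorescence ratio over the kinetic read; more negative B-score means stronger inhibition of depolarization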
Target sequence (Q61143 whole entry, looked up): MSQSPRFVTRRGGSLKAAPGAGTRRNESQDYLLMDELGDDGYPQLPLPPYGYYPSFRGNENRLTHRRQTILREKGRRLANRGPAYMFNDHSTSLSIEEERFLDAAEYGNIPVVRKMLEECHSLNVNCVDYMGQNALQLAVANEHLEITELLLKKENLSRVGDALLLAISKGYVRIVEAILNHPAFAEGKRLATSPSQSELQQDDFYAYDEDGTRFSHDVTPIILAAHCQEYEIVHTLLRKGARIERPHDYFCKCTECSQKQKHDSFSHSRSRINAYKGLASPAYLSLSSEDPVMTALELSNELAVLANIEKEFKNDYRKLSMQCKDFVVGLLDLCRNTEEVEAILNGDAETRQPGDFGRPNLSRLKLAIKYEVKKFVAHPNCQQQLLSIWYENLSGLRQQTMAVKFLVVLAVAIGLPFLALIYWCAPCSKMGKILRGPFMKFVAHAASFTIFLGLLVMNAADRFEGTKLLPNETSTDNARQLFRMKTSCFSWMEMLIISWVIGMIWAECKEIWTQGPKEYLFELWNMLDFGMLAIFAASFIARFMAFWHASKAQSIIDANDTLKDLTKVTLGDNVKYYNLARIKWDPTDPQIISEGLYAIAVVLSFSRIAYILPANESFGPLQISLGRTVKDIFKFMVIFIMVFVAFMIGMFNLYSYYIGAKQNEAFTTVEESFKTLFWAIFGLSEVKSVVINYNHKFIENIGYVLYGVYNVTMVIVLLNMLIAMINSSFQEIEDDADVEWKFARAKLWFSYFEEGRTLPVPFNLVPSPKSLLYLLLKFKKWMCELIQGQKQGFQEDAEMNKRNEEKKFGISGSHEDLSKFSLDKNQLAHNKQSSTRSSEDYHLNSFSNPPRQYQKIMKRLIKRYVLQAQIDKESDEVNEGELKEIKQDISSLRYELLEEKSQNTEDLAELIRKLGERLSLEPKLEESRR
TRPC4 potent – TRPC4 (mouse) allosteric potentiation | Q9QUQ5 | HEK293 TRPC4beta/mu-opioid, DAMGO EC20, Fluo-4 Ca2+ flux; active compounds read high | B-score at 10 µM | 310,000 compounds, 0.42% hits | AID 2227;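 active = B-score of calcium response area above 5 SD of library B-scores, with initial fluorescence ratio within 5 SD of library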;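 note: B-score of integrated fluorescence ratio over time as area under calcium response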
TRPC4 block – TRPC4 (mouse) channel inhibition | Q9QUQ5 | HEK293 TRPC4beta/mu-opioid, DAMGO-evoked Fluo4 calcium flux; active compounds read low | B-score at 10 µM | 300,000 compounds, 0.39% hits | AID 2247;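 active = B-score over 3 SD under the library average, no early fluorescence shift, positive overall ratio signal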
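Assay system: Stable TRPC4beta/mu-opioid receptor HEK293 cells | Reagent: DAMGO in two steps, submaximal then maximal | Compound dosing: Single concentration per test compound | Signal: Fluo4 Ca2+ flux fluorescence | Evaluation: Per-well B score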
TRPC6 activator – activators of mouse TRPC6 channel | Q61143 | HEK293-TRPC6 membrane potential dye fluorescence; active compounds read high | B-score at 10 µM | 310,000 compounds, 0.13% hits | AID 2550;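 active = B-score of the integrated fluorescence ratio above library mean plus 3 SD, and starting fluorescence ratio within library mean plus 5 SD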;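 note: higher score means more depolarization so channel activation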
TRPC4 act – TRPC4 (mouse) channel activation; AID 2237; HEK293 TRPC4beta/mu-opioid, Fluo4 calcium fluorescence; active compounds read high; 310,000 compounds, 0.49% hits; B-score at 10 µM; Q9QUQ5;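 active = B-score above 5 SD of library B-scores, and initial fluorescence ratio not above library mean plus 5 SD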;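 note: positive B-score marks a calcium rise read as TRPC4 activation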
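Assay system – TRPC4beta and mu-opioid receptor HEK293 stable cells · Measured by – Fluo4 fluorescence, kinetic · Schedule – dye loading 45 min room temperature, 110 s kinetic read · Read-out – B-scored integrated calcium fluorescence ratio · Controls – buffer and maximal DAMGO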
Numbers without * were called inactive; i = inactive. Only some compounds are listed: those with a hit (about 2.3% of all), similar ones and a draw of the others.

SMILES	TRPC6 inhibitor	TRPC4 potent	TRPC4 block	TRPC6 activator	TRPC4 act
COc1ccc(NC(=O)c2cccc(N3C(=O)C4CC=C(C)CC4C3=O)c2)c(OC)c1 (stereo not given)	i	i	-6*	i	i
Clc1ccc(SCc2cn3ccccc3n2)cc1	i	i	i	i	i
COc1ccc2c(CC(=O)Nc3ncc(C)s3)coc2c1	i	i	i	i	i
Cc1cc2ccccn2c1C(=O)c1cc([N+](=O)[O-])cc([N+](=O)[O-])c1	i	12*	i	i	i
CCN1CCN(S(=O)(=O)c2ccc(Cl)c(C(=O)N(C)CCOc3ccc(Cl)cc3)c2)CC1	i	i	i	i	i
Cc1cccn2c(=O)c3cc(C(=O)NC4CCCCC4)c(=N)n(Cc4ccc(F)cc4)c3nc12	i	i	i	i	i
CC(/C=N/NC(=O)c1cc(-c2cccn2C)n[nH]1)=C\c1ccccc1	i	i	i	i	i
Cc1cc(=O)c2ccc(C(F)(F)F)cc2[nH]1	i	i	i	i	i
C=CCn1c(SCCN2CCOCC2)nc2c1c(=O)[nH]c(=O)n2C	i	23*	i	i	i
Cc1ccccc1C(=O)c1cccn1CC(=O)NC(C)c1ccccc1 (stereo not given)	i	i	i	i	i
O=C(/C=C/c1ccc(Cl)cc1)N(Cc1ccccc1)C1CCS(=O)(=O)C1 (stereo not given)	i	20*	i	i	i
Cc1cc(C)c(S(=O)(=O)c2ccccc2C)c(OCC(C)(C)C)n1	i	i	-6*	i	i
CCN1C(=O)c2cccc3c(S(=O)(=O)Nc4ccccc4OC)ccc1c23	i	i	i	i	76*
CCCCNC(=O)c1sc(=S)n2c1[nH]c(=O)c1ccccc12	i	i	i	i	46*
Cc1ccc(C(=O)NCCNC(=O)c2ccccn2)cc1	i	i	i	i	i
CCOC(=O)c1cnc2c(C)cccc2c1NCc1ccco1	i	i	i	i	i
Cc1cc(=O)oc2cc(NC(=S)NCc3ccccn3)ccc12	i	i	-6*	i	i
CCN(CC)S(=O)(=O)c1ccc(NC(=O)Cn2c(=O)oc3ccccc32)cc1	i	i	-6*	i	i
O=C(Nc1ccccc1N1CCN(C(=O)c2ccc(Cl)cc2)CC1)c1cccc([N+](=O)[O-])c1	i	i	-6*	i	i
CCOc1ccc(NS(=O)(=O)c2ccc(C(=O)NCc3ccccn3)cc2)cc1	i	i	i	i	44*
Cc1cc2ccccc2n2c(SCC(=O)NCC3CCCO3)nnc12 (stereo not given)	i	i	i	i	i
O=[N+]([O-])c1ccc(/C=N/Nc2nc(N3CCCCC3)nc(N3CCCCC3)n2)o1	i	22*	i	i	i
O=c1c(N=Nc2ccc(O)cc2)c(-c2ccccc2)[nH]n1-c1ccc([N+](=O)[O-])cc1	i	i	i	i	i
CCOc1ccc(NC(=O)c2c(NC(=O)CNCCN3CCOCC3)sc3c2CCC3)cc1	-5.7*	i	i	i	i
CCCCN(CC)CCCNC(=S)Nc1ccc2nc(N3CCN(C)CC3)cc(C)c2c1	i	i	i	i	i
SMILES	TRPC6 inhibitor	TRPC4 potent	TRPC4 block	TRPC6 activator	TRPC4 act
CCCC(=O)NC(=S)Nc1ccc(S(=O)(=O)Nc2ccc(OCC)cc2)cc1	i	i	i	i	i
CCOC(=O)/C(=C\c1ccc(Cl)cc1)c1nc2sc(C)c(C)c2c(=O)[nH]1	i	11*	i	i	i
Cc1ccc(Oc2ccccc2/C=N/O)cc1	i	i	-7*	i	i
Cc1ccc(-c2cnc(NCc3cc4c(cc3[N+](=O)[O-])OCO4)n2C)cc1C	i	i	i	i	i
Cc1cc(C(=O)Nc2ccncc2)c2ccccc2n1	i	i	i	i	i
O=C(Nc1ccncc1)c1ccc(Cl)c(S(=O)(=O)N2CCc3ccccc32)c1	i	i	i	i	95*
Cc1nc2ccccc2n1Cc1ccc(Br)cc1	i	i	-6*	i	i
O=C(Cc1ccccc1)NC(C(=O)O)C(O)c1ccc([N+](=O)[O-])cc1 (stereo not given)	i	i	i	i	i
CCCc1c(O)nc(SCCN(CC)CC)[nH]c1=O	i	i	i	i	112*
CCN(CC)CCCNCC(=O)Nc1ccc(OC)c(Cl)c1	i	i	i	i	65*
COc1ccc(NC(C)=O)cc1NC(C)C(=O)Nc1cc(C(F)(F)F)ccc1N1CCOCC1 (stereo not given)	i	27*	i	i	i
N#Cc1c2n(c(=S)n(-c3ccccn3)c1=O)CCCCC2	i	i	i	i	i
CCOc1ccc(CN2CCN(c3cc(C)nc4c5c(C)cc(C)nc5nn34)CC2)cc1	i	i	i	i	50*
CN1CCN(Cc2c(C(=O)N/N=C/c3cccc(Br)c3)nnn2-c2nonc2N)CC1	i	i	i	i	43*
c1ccc(Cn2c(CN3CCCC3)nc3ccccc32)cc1	i	i	-7*	i	i
CS(=O)(=O)Nc1ccc2c(c1)C(=O)OC2	i	i	i	i	i
Cc1cc(C)c2nc(Cl)c(C3NC(=O)c4ccccc4N3)cc2c1 (stereo not given)	i	i	i	i	i
c1ccc(Cc2c[nH]c3ccccc23)cc1	i	i	-5*	i	i
O=C(CN1C(=O)NC2(CCc3ccccc32)C1=O)c1c[nH]c2ccccc12 (stereo not given)	i	i	i	i	i
CCCOc1ccc(C(=O)Nc2ccc(S(=O)(=O)NC3=NCCCCC3)cc2)cc1	i	i	i	i	i
CCCOc1ccc(C(=O)NCC(c2cccs2)N(C)C)cc1OC (stereo not given)	i	i	i	i	i
Oc1cccc(/C=N/N(Cc2ccccc2)c2ccccc2)c1	i	i	i	i	i
CCCOc1ccc(C(=O)NC(=S)NNC(=O)c2c(-c3ccccc3)noc2C)cc1	i	i	i	i	194*
